33 compounds from PubChem BioAssay AID449761 (Broad Institute, 2010) can be followed below.

Structures are written as SMILES. Records with an inconclusive call do not appear. Calls of active or inactive are those of the source.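 The calls were made as follows: active = compounds raising caspase signal with fitted AC50 no more than tenfold above the top tested dose; inconclusive = flat curve at 30 to 70% activity, or unusable fit; inactive = the rest.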 A value given as a limit tells only on which side of the number the result lay.

This assay has as its system MEF WT non-primed, caspase-Glo luminescence, 3 h. As to the kind of experiment: caspase activity of non-primed cells – cell-based, caspase-Glo luminescence, 3 h, counter-screen for Bcl2-A1 inhibitor project, dose response (AID 449761). The essentials: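 Test system – Non-primed wild-type MEF cells · Timing – 3 h compound at 37 °C, 1 h detection at room temperature · Technique – CaspaseGlo luminescence, reagent diluted 1:1 in 50 mM HEPES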
Background: The purpose of a counterscreen is to sort out artefacts and off-target activity.
The term AC50 denotes the concentration giving half of the maximal activity seen. In the case of `Cc1cccc(CS(=O)(=O)c2ncc(Cl)c(C(=O)Nc3nnc(C(C)C)s3)n2)c1`, the AC50 is > 35 µM (inactive).

`Oc1[nH]c2ccc(Br)cc2c1N=NC(=S)Nc1ccc(F)cc1`: the AC50 is > 35 µM (inactive). Next, `COc1cc(-c2cc(-c3ccccc3)nc(SCC(=O)Nc3nccs3)c2C#N)cc(OC)c1OC`: > 35 µM (inactive). Next, `O=C(c1ccc(COc2ccc3ccccc3c2)o1)N1N=C(C(F)F)CC1(O)C(F)F` (stereo not drawn): > 35 µM (inactive). Turning to `COc1ccc(OC[C@@H](O)CNC(=O)c2cccc3c2C(=O)c2ccc(-c4ccc(F)cc4OCc4ccccc4)cc2S3(=O)=O)cc1`, the AC50 was > 35 µM (inactive). With `O=C(NC[C@H]1CCCO1)c1cccc2c1C(=O)c1ccc(-c3ccc(F)cc3OCc3ccccc3)cc1S2(=O)=O` the figure was > 35 µM (inactive). Next, `CCOC(=O)c1ccc(-c2ccc(/C=N/NC(=O)CN(c3cccc(C)c3)S(C)(=O)=O)o2)cc1`: 31.1 µM; `C=CC(=O)Nc1ccc(CN2C(=O)N(c3c(Cl)c(OC)cc(OC)c3Cl)Cc3cnc(NCCCCN(CC)CC)nc32)cc1`: > 35 µM (inactive); `COc1ccc(NC(=O)CSc2nc3ccc(Nc4nc(N5CCOCC5)nc(N5CCOCC5)n4)cc3s2)cc1`: > 35 µM (inactive). Consider `CC(CCc1ccccc1)NC(=O)c1ccc(NC(=O)c2ccccc2)cc1` (stereo not drawn), for which the AC50 was 27.7 µM. With `CC(C)(C)c1ccc(C(=O)Nc2ccc(O)c3c(=O)cc(-c4cccc(Cl)c4)oc23)cc1` the figure was > 35 µM (inactive). Next, `N#Cc1cccnc1N1CCN(C(=O)c2cccc3c2C(=O)c2ccc(-c4ccc(Cl)c(C(F)(F)F)c4)cc2S3(=O)=O)CC1`: > 35 µM (inactive); `CCc1nc(N=Nc2c(O)[nH]c3ccccc23)c2c3c(sc2n1)CCC3`: 18.2 µM; `Cc1nn(Cc2c(Cl)cccc2Cl)c(C)c1NC(=O)c1cn(-c2ccccc2)nc1-c1ccccc1`: 16.6 µM.

Consider `CCn1c(Cl)c(C=O)s/c1=N\S(=O)(=O)c1ccccc1`, for which the AC50 was > 35 µM (inactive). With `CCOc1ccc(NC(=S)NC(=O)/C=C/c2ccc(C)cc2)c([N+](=O)[O-])c1` the figure was 21.7 µM; with `Cc1cc(C)n(-c2nc(Nc3ccccc3C)nc(-n3nc(C)cc3C)n2)n1`, 32.1 µM. On to `COc1ccccc1CCNC(C)CCc1ccc(O)cc1` (stereo not drawn), for which the AC50 is > 35 µM (inactive). With `COc1cc(C(=O)Nc2cc3c(cc2N2CCCCC2)n(C)c(=O)n3C)cc(OC)c1OC` the figure was > 35 µM (inactive). Take `COc1ccccc1-c1cn[nH]c1-c1ccc(OCc2ccccc2)cc1O`: the AC50 is > 35 µM (inactive). Next, `COc1cc(/C=C(/C#N)C(=O)Nc2ccc(Cl)cc2)ccc1Oc1nc(Cl)ncc1F`: > 35 µM (inactive); `CCc1ccc(NC(=O)c2nc(S(=O)(=O)Cc3ccccc3)ncc2Cl)cc1`: > 35 µM (inactive); `CC1(C)C[C@H](O)[C@]2(CO)[C@H](O)C[C@]3(C)C(=CCC4[C@@]5(C)CC[C@H](O)C(C)(C)C5CC[C@]43C)[C@@H]2C1` (stereo partly drawn): > 35 µM (inactive). Next, `CCOc1ccc(NCc2cccn2-c2nnc(N3CCC(C(=O)NCCCN4CC(C)CC(C)C4)CC3)s2)cc1` (stereo not drawn): > 35 µM (inactive); `COc1ccc(-c2ccc3c(c2)S(=O)(=O)c2cccc(C(=O)NCCOc4ccccc4)c2C3=O)cc1OC`: > 35 µM (inactive). With `COc1cc(/C=C2/C(=N)N3C=CSC3=NC2=O)ccc1OCCCOc1cc(C)ccc1C` the figure was 22.4 µM. Take `CCOC(=O)/C=c1\s/c(=C\c2ccc(C(=O)OC)cc2)c(=O)n1CC(=O)Nc1ccccc1`: the AC50 is > 35 µM (inactive). `COc1ccc2[nH]c3c(=O)n(/N=C/[C@H]4C(C)C=C(C)CC4C)c(=O)[nH]c3c2c1` (stereo partly drawn): the AC50 was 10.1 µM.

Turning to `Cc1ccc(-c2nc(NC(=O)c3nn(C)cc3[N+](=O)[O-])sc2C)cc1C`, the half-maximal activity concentration (AC50) is 5.21 µM.

For `COC(=O)Cc1csc(/N=C/c2c(O)n(-c3cccc(C(F)(F)F)c3)c(=O)c3ccccc23)n1`, the AC50 is 9.26 µM. With `O=[N+]([O-])/C=C/c1ccc2c(ccn2Cc2ccccc2)c1` the figure was 12.6 µM; with `NC(=S)c1cn(C2OC(CO)C(O)C2O)c2ncnc(N)c12` (stereo not drawn), > 35 µM (inactive).

`O=C(Nc1ccc(Cl)cc1Cl)c1cccc(N2C(=O)C=CC2=O)c1`: the concentration at half-maximal activity (AC50) was 35.8 µM.
